For series [1], the target named is Human immunodeficiency virus type 1 reverse transcriptase (Human immunodeficiency virus 1, UniProt Q72547). Put plainly: Inhibition of HIV1 reverse transcriptase using poly(ra)/oligo(dT)15 homopolymer template as substrate after 1 hr.
Series [2] is described as follows: Selectivity index, ratio of CC50 for human MT4 cells to EC50 for NNRTI-resistant HIV1 A17 expressing reverse transcriptase K103N and Y181C mutant. Type of series: toxicity, cell-based. The following applies: read-out: Ratio CC50/EC50. Put shortly:
(§1)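 SI is CC₅₀ in MT4 cells over EC₅₀ for each strain. For CC₅₀, MT4 cells (5 × 10⁴/well) were exposed to graded compound concentrations for 3 days at 37 °C, then given CCK-8/XTT for 4 h at 37 °C and read at 450 nm absorbance. Assays were run in triplicate.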

The test system of series [3] is Human immunodeficiency virus 1. Put plainly: Antiviral activity against NNRTI-resistant HIV1 A17 expressing reverse transcriptase K103N and Y181C mutant infected in human MT4 cells assessed as inhibition of viral p24 antigen production after 7 days by ELISA. Type of series: functional, organism-based. As to conditions: Human immunodeficiency virus 1, A17, MT4, 168 h. Put shortly:
(§2)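 MT4 cells (4 × 10⁴/well) were infected with 200 TCID₅₀ of HIV-1 and incubated 2 h at 37 °C. Compounds were then added at serial dilutions. Each compound was run in triplicate, reported as mean SD.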

Series [4] deals with Human immunodeficiency virus 1. Put plainly: Antiviral activity against HIV1 SF33 infected in human MT4 cells assessed as inhibition of viral p24 antigen production after 7 days by ELISA. Type of series: functional, organism-based. As to conditions: Human immunodeficiency virus 1, SF33, MT4, 168 h. The procedure, abridged: as §2
Series [5] can be described thus: Selectivity index, ratio of CC50 for human MT4 cells to EC50 for HIV1 SF33. Type of series: toxicity, cell-based. As to conditions: read-out: Ratio CC50/EC50. Put shortly:
as §1

Series [6] relates to MT4. In words: Cytotoxicity against human MT4 cells after 3 days by XTT assay. Type of series: cell-based. The following applies: mt4, 72 h. The procedure, abridged:
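MT4 cells (5 × 10⁴/well) exposed to graded compound concentrations at 37 °C for 3 days. CCK-8 reagent then added, with a further 4 h at 37 °C for XTT formazan colour development. Absorbance read at 450 nm to give CC₅₀. Each compound run in triplicate.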

The test system of series [7] is Human immunodeficiency virus 1. Put plainly: Ratio of nevirapine EC50 to compound EC50 for HIV1 SF33. Type of series: functional.

The results in this text go back to ChEMBL document CHEMBL2040821, “Design, synthesis, and biological evaluation of 1-[(2-benzyloxyl/alkoxyl)methyl]-5-halo-6-aryluracils as potent HIV-1 non-nucleoside reverse transcriptase inhibitors with an improved drug resistance profile” (J Med Chem, 2012).

Take `CCOCn1c(Cc2ccccc2)c(I)c(=O)[nH]c1=O`: the IC50 in series [1] is 114 nM. That is a sub-micromolar value.

`CCOCn1c(Cc2cc(C)cc(C)c2)c(I)c(=O)[nH]c1=O`: the values for the selectivity ratio in series [2] and in series [5] were 222 and 23700, respectively. The EC50 is 637 nM in series [3] and 6 nM in series [4]. In addition, the IC50 in series [1] was determined as 110 nM. The CC50 in series [6] is 142000 nM.

Consider `CCOCn1c(Cc2cc(F)cc(F)c2)c(I)c(=O)[nH]c1=O`, for which the figures for the selectivity ratio in series [2] and in series [5] were < 30 and 559, respectively. For the same compound, the EC50 is > 10000 nM in series [3] and 537 nM in series [4]. In series [1], this compound returned an IC50 of 11800 nM. Besides, it took 300000 nM to reach half-maximal cytotoxicity in series [6] (CC50).

Turning to `O=c1[nH]c(=O)n(COCc2ccccc2)c(Cc2ccccc2)c1I`, the selectivity ratio in series [2] was < 7; in series [5], 1660. The EC50 in series [3] is > 10000 nM; in series [4], 45 nM. In series [1], this compound returned an IC50 of 10 nM. This compound had a CC50 in series [6] of 74800 nM.

In the case of `Cc1cc(C)cc(Cc2c(I)c(=O)[nH]c(=O)n2COCc2ccccc2)c1`, the values for the selectivity ratio in series [2] and in series [5] were 1080 and 38200, respectively. Also, the concentration giving a half-maximal response (EC50) came out at 91 nM in series [3] and 2 nM in series [4]. Further, the Ratio EC50 in series [7] worked out at 325. Further, it took 3 nM to reach half-maximal inhibition in series [1] (IC50). The CC50 in series [6] amounted to 98300 nM.

For the compound `O=c1[nH]c(=O)n(COCc2ccccc2)c(Cc2cc(F)cc(F)c2)c1I`, the values for the selectivity ratio in series [2] and in series [5] were 48 and 20200, respectively. Also, the EC50 in series [3] was 2540 nM; in series [4], 6 nM. The “Ratio EC50” value in series [7] is listed as 46. The concentration for half-maximal inhibition (IC50) in series [1] came out at 15 nM. In addition, the cytotoxic concentration (CC50) in series [6] was determined as 121000 nM.

On to `CCOCn1c(Cc2ccccc2)c(Br)c(=O)[nH]c1=O`, for which the selectivity ratio is < 15.5 in series [2] and 75 in series [5]. The EC50 is > 10000 nM in series [3] and 2070 nM in series [4]. In addition, the IC50 in series [1] came to 1820 nM. The midpoint of cytotoxicity in series [6], the CC50, lay at 155000 nM.

Consider `CCOCn1c(Cc2cc(C)cc(C)c2)c(Br)c(=O)[nH]c1=O`, for which the IC50 in series [1] stood at 210 nM.

For the compound `O=c1[nH]c(=O)n(COCc2ccccc2)c(Cc2ccccc2)c1Br`, the selectivity ratio in series [2] is < 6.7; in series [5] it was 39. In addition, the EC50 in series [3] was > 10000 nM; in series [4] it was 1720 nM. The same compound showed an IC50 in series [1] of 1520 nM. For the same compound, the CC50 in series [6] was found to be 67400 nM.

As for `Cc1cc(C)cc(Cc2c(Br)c(=O)[nH]c(=O)n2COCc2ccccc2)c1`, the selectivity ratio in series [2] worked out at 253; in series [5], 16900. For the same compound, the concentration for a half-maximal effect (EC50) in series [3] is 601 nM; in series [4] it was 9 nM. In addition, the IC50 in series [1] stood at 43 nM. The compound further came in with a cytotoxic concentration (CC50) in series [6] of 152000 nM.

`CCOCn1c(Cc2ccccc2)c(N(C)C)c(=O)[nH]c1=O`: the selectivity ratio in series [2] is < 16.6; in series [5], 270. The EC50 is > 10000 nM in series [3] and 614 nM in series [4]. Also, the IC50 in series [1] amounted to 162 nM. In series [6], this compound registered a 50% cytotoxic concentration (CC50) of 166000 nM.

Consider `CCOCn1c(Cc2cc(C)cc(C)c2)c(N(C)C)c(=O)[nH]c1=O`, for which, in series [1], half-maximal inhibition (IC50) was put at 39 nM. This counts as double-digit nanomolar.

For `CN(C)c1c(Cc2ccccc2)n(COCc2ccccc2)c(=O)[nH]c1=O`, the values for the selectivity ratio in series [2] and in series [5] were < 9 and 264, respectively. Further, the EC50 in series [3] was > 10000 nM; in series [4], 345 nM. This compound returned an IC50 in series [1] of 12 nM. In series [6], this compound came in with a CC50 of 91800 nM.

Regarding `Cc1cc(C)cc(Cc2c(N(C)C)c(=O)[nH]c(=O)n2COCc2ccccc2)c1`, the figures for the selectivity ratio in series [2] and in series [5] were 25 and 5200, respectively. Besides, the 50% effective concentration (EC50) in series [3] was found to be 2200 nM; in series [4], 14 nM. Further, in series [7], the “Ratio EC50” value stood at 46. Besides, in series [1], half-maximal inhibition (IC50) required 21 nM. This compound displayed a CC50 in series [6] of 55800 nM.

For the compound `Cc1cc(C)cc(Cc2c(I)c(N)nc(=O)n2COCc2ccccc2)c1`, the IC50 in series [1] is 7220 nM.

In the case of `Cc1cc(C)cc(Cc2c(Br)c(N)nc(=O)n2COCc2ccccc2)c1`, in series [1], the IC50 is 16300 nM. This IC50 is about 2.3-fold higher than that of the compound before.

On to `CC(C)c1c(Cc2ccccc2)n(COCc2ccccc2)c(=O)[nH]c1=O`, for which the selectivity ratio in series [2] was < 6.6; in series [5] it was 3840. Besides, the EC50 in series [3] is > 10000 nM; in series [4], 22 nM. The compound further had an IC50 in series [1] of 20 nM. This compound also yielded a CC50 in series [6] of 84600 nM.

For the compound `Cc1ccnc2c1NC(=O)c1cccnc1N2C1CC1` [NEVIRAPINE], the EC50 is > 10000 nM in series [3] and 68 nM in series [4]. This compound displayed a CC50 in series [6] of 325000 nM.
